Experimental data taken from ChEMBL document CHEMBL5705902, “Role of G Protein-Coupled Receptor Kinases 2 and 3 in μ-Opioid Receptor Desensitization and Internalization” (Mol Pharmacol, 2015).
The source made the active and inactive calls. No cut-off for these calls is given here.

Assays:
[1] = target: Ribosomal protein S6 kinase beta-1 (Homo sapiens) (UniProt P23443); experiment: Inhibition of human S6K1 assessed as remaining activity at 1 uM in presence of 32ATP relative to control
In short: (§1)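 Express panel of 52 purified human kinases run in vitro. Kinase activity was measured directly by a radioactive filter-binding assay with ³²ATP, at ATP levels at or below each kinase's calculated Km for ATP. The compound was tested at 1 μM. Each assay was run in duplicate, and activity is given as the mean percentage (with S.D.) of activity without inhibitor.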

[2] = target: Beta-adrenergic receptor kinase 1 (Homo sapiens) (UniProt P25098); experiment: Inhibition of human GRK2 at 1 uM relative to control
[3] = target: Proto-oncogene tyrosine-protein kinase Src (Homo sapiens) (UniProt P12931); experiment: Inhibition of human Src assessed as remaining activity at 1 uM in presence of 32ATP relative to control; in short: as §1
[4] = target: Ephrin type-A receptor 2 (Homo sapiens) (UniProt P29317); experiment: Inhibition of human EPHA2 assessed as remaining activity at 1 uM in presence of 32ATP relative to control; in short: as §1
[5] = target: Tyrosine-protein kinase SYK (Homo sapiens) (UniProt P43405); experiment: Inhibition of human SYK assessed as remaining activity at 1 uM in presence of 32ATP relative to control; in short: as §1
[6] = target: Serine/threonine-protein kinase N2 (Homo sapiens) (UniProt Q16513); experiment: Inhibition of human PRK2 assessed as remaining activity at 1 uM in presence of 32ATP relative to control; in short: as §1
[7] = target: Mu-type opioid receptor (Rattus norvegicus) (UniProt P33535); experiment: Inhibition of MOPr desensitization (unknown origin) assessed as drop in maximum morphine response at 30 uM incubated for 15 mins relative to control
Target sequence in this assay (P33535 whole entry, looked up): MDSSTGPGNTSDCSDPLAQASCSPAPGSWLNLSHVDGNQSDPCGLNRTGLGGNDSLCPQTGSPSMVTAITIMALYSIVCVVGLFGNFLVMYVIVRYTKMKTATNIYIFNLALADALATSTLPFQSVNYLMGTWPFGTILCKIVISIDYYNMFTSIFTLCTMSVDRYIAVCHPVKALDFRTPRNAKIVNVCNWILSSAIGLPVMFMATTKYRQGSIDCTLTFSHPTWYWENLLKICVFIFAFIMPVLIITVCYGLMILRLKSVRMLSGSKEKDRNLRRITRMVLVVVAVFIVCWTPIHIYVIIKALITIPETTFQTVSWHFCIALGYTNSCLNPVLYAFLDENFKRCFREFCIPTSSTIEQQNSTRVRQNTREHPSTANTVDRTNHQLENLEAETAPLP

[8] = target: Serine/threonine-protein kinase 3 (Homo sapiens) (UniProt Q13188); experiment: Inhibition of human MST2 assessed as remaining activity at 1 uM in presence of 32ATP relative to control; in short: as §1
[9] = target: G protein-coupled receptor kinase 5 (Bos taurus) (UniProt P43249); experiment: Inhibition of C-terminal truncations tagged bovine GRK5 at 125 uM in the presence of ATP
[10] = target: Calcium/calmodulin-dependent protein kinase kinase 2 (Homo sapiens) (UniProt Q96RR4); experiment: Inhibition of human CAMKKb assessed as remaining activity at 1 uM in presence of 32ATP relative to control
In short: (§2)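 Express screen of 52 purified human kinases run as a radioactive filter-binding assay with 32ATP, at 1 μM inhibitor. ATP was at or below each kinase's calculated Km. Activity is given as percent of the activity without inhibitor. Run in duplicate; mean with S.D.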

[11] = target: Dual specificity mitogen-activated protein kinase kinase 1 (Homo sapiens) (UniProt Q02750); experiment: Inhibition of human MKK1 assessed as remaining activity at 1 uM in presence of 32ATP relative to control; in short: as §1
[12] = target: RAC-alpha serine/threonine-protein kinase (Homo sapiens) (UniProt P31749); experiment: Inhibition of human PKBa assessed as remaining activity at 1 uM in presence of 32ATP relative to control; in short: as §1
[13] = target: Tyrosine-protein kinase JAK2 (Homo sapiens) (UniProt O60674); experiment: Inhibition of human JAK2 assessed as remaining activity at 1 uM in presence of 32ATP relative to control; in short: as §1
[14] = target: Mu-type opioid receptor (Rattus norvegicus) (UniProt P33535); experiment: Inhibition of MOPr desensitization (unknown origin) assessed as reduction in the DAMGO induced desensitization at 3 to 30 uM incubated for 15 mins; settings: dose 3-30 µM
Target sequence in this assay (P33535 whole entry, looked up): as above

[15] = target: Mitogen-activated protein kinase kinase kinase 11 (Homo sapiens) (UniProt Q16584); experiment: Inhibition of human MLK3 assessed as remaining activity at 1 uM in presence of 32ATP relative to control; in short: as §1
[16] = target: Calcium/calmodulin-dependent protein kinase type 1 (Homo sapiens) (UniProt Q14012); experiment: Inhibition of human CAMK1 assessed as remaining activity at 1 uM in presence of 32ATP relative to control; in short: as §2
[17] = target: Homeodomain-interacting protein kinase 2 (Homo sapiens) (UniProt Q9H2X6); experiment: Inhibition of human HIPK2 assessed as remaining activity at 1 uM in presence of 32ATP relative to control; in short: as §1
[18] = target: cAMP-dependent protein kinase (PKA) (Homo sapiens) (UniProt P22694+P17612+P22612); experiment: Inhibition of human PKA assessed as remaining activity at 1 uM in presence of 32ATP relative to control; type: protein assay; in short: as §1
[19] = target: Receptor tyrosine-protein kinase erbB-4 (Homo sapiens) (UniProt Q15303); experiment: Inhibition of human HER4 assessed as remaining activity at 1 uM in presence of 32ATP relative to control; in short: as §1
[20] = target: Serine/threonine-protein kinase Sgk1 (Homo sapiens) (UniProt O00141); experiment: Inhibition of human SGK1 at 1 uM in presence of 32ATP relative to control; in short: as §1
[21] = target: High affinity nerve growth factor receptor (Homo sapiens) (UniProt P04629); experiment: Inhibition of human TrkA assessed as remaining activity at 1 uM in presence of 32ATP relative to control; in short: as §1
[22] = target: Serine/threonine-protein kinase Chk2 (Homo sapiens) (UniProt O96017); experiment: Inhibition of human CHK2 assessed as remaining activity at 1 uM in presence of 32ATP relative to control; in short: as §2
[23] = target: Mu-type opioid receptor (Rattus norvegicus) (UniProt P33535); experiment: Inhibition of HA-tagged rat MOPr in HEK293 cells assessed as prevention in DAMGO induced MOPr phosphorylation at Thr379 level at 30 uM preincubated for 30 mins by western blot analysis; type: functional, cell-based
Target sequence in this assay (P33535 whole entry): as the sequence (P33535 whole entry, looked up) above

[24] = target: Insulin-like growth factor 1 receptor (Homo sapiens) (UniProt P08069); experiment: Inhibition of human IGF1R assessed as remaining activity at 1 uM in presence of 32ATP relative to control; in short: as §1
[25] = target: Ribosomal protein S6 kinase alpha-5 (Homo sapiens) (UniProt O75582); experiment: Inhibition of human MSK1 at 1 uM in presence of 32ATP relative to control; in short: as §1
[26] = target: Mu-type opioid receptor (Rattus norvegicus) (UniProt P33535); experiment: Inhibition of HA-tagged rat MOPr in HEK293 cells assessed as reduction in DAMGO induced MOPr internalization level at 30 uM preincubated for 30 mins by ELISA method; type: functional, cell-based
In short: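 Surface HA-MOPr in HEK 293 cells was prelabeled with anti-HA for 1 h at 4°C, then inhibitor (3 or 30 μM) was given for 30 min at 37°C, then DAMGO 10 μM at 37°C. Surface receptor was measured by ELISA and normalized to cells not exposed to DAMGO; n = 3–4.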
Target sequence in this assay (P33535 whole entry): as the sequence (P33535 whole entry, looked up) above

[27] = target: Aurora kinase B (Homo sapiens) (UniProt Q96GD4); experiment: Inhibition of human Aurora B assessed as remaining activity at 1 uM in presence of 32ATP relative to control; in short: as §2
[28] = target: Mu-type opioid receptor (Rattus norvegicus) (UniProt P33535); experiment: Inhibition of MOPr desensitization (unknown origin) assessed as DAMGO induced loss of functional receptor at 30 uM incubated for 15 mins relative to control
Target sequence in this assay (P33535 whole entry, looked up): as above

Aurora kinase B (Homo sapiens), sequence (Q96GD4 whole entry): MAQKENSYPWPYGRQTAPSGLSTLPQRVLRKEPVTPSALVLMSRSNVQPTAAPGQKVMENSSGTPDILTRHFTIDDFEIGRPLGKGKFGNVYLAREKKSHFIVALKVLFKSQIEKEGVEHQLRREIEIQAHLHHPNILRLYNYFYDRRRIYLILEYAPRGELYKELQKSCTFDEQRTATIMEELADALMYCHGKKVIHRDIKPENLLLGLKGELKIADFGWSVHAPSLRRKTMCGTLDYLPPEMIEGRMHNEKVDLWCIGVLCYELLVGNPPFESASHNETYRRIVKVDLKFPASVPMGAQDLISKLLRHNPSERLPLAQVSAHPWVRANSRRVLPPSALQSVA
Calcium/calmodulin-dependent protein kinase kinase 2 (Homo sapiens), sequence (Q96RR4 2-588 limits assumed): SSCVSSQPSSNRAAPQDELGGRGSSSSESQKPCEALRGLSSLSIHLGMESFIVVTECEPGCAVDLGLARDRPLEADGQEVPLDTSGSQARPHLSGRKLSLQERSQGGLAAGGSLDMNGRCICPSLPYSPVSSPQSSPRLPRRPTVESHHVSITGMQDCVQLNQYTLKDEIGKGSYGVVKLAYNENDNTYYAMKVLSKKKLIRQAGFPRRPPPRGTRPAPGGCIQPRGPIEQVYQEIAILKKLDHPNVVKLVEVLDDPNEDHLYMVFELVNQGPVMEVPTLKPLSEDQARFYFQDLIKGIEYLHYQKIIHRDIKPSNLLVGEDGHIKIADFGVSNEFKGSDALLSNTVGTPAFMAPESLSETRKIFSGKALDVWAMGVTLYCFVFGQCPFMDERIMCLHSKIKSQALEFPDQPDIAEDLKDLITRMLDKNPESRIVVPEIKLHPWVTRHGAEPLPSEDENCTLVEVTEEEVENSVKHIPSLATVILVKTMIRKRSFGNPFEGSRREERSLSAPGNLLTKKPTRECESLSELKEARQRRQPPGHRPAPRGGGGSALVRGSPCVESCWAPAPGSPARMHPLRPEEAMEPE
Proto-oncogene tyrosine-protein kinase Src (Homo sapiens), sequence (P12931 2-536 limits assumed): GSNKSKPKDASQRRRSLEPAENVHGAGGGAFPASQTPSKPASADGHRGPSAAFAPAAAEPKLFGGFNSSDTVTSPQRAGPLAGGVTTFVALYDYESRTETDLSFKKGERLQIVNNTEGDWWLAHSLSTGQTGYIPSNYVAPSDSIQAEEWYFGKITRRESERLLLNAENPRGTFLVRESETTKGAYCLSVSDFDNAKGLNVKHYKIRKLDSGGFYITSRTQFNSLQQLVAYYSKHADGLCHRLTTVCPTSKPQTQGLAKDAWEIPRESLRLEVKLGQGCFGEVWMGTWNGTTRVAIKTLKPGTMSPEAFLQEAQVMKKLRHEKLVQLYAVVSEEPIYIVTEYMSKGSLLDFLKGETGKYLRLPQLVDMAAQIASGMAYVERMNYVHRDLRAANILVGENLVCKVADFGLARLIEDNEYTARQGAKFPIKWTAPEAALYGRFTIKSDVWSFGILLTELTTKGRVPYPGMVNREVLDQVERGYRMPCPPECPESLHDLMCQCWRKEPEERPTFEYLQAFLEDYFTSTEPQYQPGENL
Ribosomal protein S6 kinase alpha-5 (Homo sapiens), sequence (O75582 whole entry, looked up): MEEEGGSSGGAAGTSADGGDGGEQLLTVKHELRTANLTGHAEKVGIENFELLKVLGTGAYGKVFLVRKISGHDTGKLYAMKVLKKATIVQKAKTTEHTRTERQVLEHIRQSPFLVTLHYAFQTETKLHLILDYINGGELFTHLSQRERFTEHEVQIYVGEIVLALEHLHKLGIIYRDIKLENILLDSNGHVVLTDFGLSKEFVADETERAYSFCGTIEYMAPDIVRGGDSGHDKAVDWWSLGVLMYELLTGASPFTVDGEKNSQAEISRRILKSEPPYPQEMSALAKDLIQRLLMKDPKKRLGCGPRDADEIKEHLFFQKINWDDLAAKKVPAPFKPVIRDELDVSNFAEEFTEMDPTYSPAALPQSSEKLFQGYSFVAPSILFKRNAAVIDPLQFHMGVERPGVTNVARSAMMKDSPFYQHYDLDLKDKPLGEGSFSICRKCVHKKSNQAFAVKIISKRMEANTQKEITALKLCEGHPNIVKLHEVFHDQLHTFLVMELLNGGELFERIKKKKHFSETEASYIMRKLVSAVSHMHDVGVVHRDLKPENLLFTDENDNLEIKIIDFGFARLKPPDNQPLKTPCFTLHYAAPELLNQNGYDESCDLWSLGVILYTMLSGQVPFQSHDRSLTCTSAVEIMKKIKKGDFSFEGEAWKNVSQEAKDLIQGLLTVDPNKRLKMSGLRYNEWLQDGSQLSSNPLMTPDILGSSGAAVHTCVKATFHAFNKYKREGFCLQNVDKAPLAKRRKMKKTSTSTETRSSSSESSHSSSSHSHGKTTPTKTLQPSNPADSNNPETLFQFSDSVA
Receptor tyrosine-protein kinase erbB-4 (Homo sapiens), sequence (Q15303 whole entry): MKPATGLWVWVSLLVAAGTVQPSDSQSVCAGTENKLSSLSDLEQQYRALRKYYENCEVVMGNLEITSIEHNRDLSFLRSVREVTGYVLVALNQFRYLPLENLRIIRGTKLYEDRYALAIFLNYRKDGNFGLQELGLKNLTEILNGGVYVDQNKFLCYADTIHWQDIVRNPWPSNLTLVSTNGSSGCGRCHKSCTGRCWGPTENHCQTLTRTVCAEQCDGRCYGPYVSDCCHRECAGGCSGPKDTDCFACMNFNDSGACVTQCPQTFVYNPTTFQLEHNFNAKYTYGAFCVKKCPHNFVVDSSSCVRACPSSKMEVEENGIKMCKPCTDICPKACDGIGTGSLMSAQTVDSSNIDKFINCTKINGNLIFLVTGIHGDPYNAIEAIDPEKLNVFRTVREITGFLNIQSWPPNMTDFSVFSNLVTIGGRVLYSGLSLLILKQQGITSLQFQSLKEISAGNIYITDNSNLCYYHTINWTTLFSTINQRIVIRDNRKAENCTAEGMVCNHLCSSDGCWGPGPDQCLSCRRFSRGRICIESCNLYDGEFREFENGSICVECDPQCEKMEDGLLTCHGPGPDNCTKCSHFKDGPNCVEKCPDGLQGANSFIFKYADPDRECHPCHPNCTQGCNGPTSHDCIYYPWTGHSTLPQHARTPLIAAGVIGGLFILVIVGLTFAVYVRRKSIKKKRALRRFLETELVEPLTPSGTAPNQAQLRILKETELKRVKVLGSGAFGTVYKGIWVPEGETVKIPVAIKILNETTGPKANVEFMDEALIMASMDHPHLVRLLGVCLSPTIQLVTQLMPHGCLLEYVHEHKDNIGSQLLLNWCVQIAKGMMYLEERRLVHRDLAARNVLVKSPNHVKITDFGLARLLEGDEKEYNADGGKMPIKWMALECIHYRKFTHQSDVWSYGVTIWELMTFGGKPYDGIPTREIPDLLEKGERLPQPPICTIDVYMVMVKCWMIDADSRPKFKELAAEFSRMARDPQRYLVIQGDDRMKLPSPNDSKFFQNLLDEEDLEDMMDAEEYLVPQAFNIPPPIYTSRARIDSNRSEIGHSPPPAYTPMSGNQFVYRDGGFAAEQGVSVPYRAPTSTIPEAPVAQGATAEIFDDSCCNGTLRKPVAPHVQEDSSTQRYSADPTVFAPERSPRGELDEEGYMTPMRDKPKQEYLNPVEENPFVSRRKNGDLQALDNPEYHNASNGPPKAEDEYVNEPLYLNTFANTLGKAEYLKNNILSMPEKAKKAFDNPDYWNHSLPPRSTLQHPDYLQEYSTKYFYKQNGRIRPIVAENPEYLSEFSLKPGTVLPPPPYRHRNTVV
Serine/threonine-protein kinase Sgk1 (Homo sapiens), sequence (O00141 whole entry): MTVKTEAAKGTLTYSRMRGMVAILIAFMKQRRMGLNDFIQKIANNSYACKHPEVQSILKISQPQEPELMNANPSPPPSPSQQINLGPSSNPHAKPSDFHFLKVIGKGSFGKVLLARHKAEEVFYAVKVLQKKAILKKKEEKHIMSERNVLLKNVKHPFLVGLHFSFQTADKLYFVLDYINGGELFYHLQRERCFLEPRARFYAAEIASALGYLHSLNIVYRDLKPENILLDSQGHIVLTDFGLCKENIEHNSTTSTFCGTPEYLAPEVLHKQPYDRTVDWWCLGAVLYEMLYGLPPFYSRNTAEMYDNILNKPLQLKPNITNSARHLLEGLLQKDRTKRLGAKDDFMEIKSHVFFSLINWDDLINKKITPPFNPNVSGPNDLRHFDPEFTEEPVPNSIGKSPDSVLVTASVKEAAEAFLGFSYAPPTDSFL
Calcium/calmodulin-dependent protein kinase type 1 (Homo sapiens), sequence (Q14012 whole entry, looked up): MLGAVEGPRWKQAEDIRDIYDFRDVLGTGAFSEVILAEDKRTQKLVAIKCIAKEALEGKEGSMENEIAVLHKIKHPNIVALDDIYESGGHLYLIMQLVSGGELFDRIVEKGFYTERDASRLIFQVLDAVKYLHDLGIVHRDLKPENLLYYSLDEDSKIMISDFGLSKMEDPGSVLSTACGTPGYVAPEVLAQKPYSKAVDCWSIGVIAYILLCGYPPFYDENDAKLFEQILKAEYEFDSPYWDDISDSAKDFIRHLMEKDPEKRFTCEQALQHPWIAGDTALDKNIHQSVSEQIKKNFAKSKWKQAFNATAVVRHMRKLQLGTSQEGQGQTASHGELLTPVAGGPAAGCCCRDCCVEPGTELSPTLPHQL

## Cn1c(CNc2cccc(C(=O)NCc3ccccc3C(F)(F)F)c2)nnc1-c1ccncc1
[1]
  Activity: 47%
[2]
  inhibition: > 90%
[3]
  Activity: 104%
[4]
  Activity: 85%
[5]
  Activity: 103%
[6]
  Activity: 7%
[7]
  inhibition: 44%
[8]
  Activity: 89%
[9]
  inhibition: inactive
[10]
  Activity: 69%
[11]
  Activity: 88%
[12]
  Activity: 83%
[13]
  Activity: 94%
[14]
  inhibition: Active
[15]
  Activity: 86%
[16]
  Activity: 101%
[17]
  Activity: 103%
[18]
  Activity: 95%
[19]
  Activity: 86%
[20]
  inhibition: 69%
[21]
  Activity: 106%
[22]
  Activity: 79%
[23]
  inhibition: Active
[24]
  Activity: 103%
[25]
  inhibition: > 50%
[26]
  inhibition: Active
[27]
  Activity: 92%
[28]
  inhibition: 59%
